Data from ChEMBL document CHEMBL4334439, “Discovery, Optimization, and Target Identification of Novel Potent Broad-Spectrum Antiviral Inhibitors” (J Med Chem, 2019).
Activity calls are given as the source filed them. No cut-off for these calls is given here.

Legend:
[1] = Selectivity index, ratio of CC50 for human Huh7.5.1 cells to EC50 for DENV infected in human Huh7.5.1 cells; type: toxicity, cell-based; conditions: read-out: Ratio CC50/EC50
In short: (§1)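 SI from two assays. Antiviral: Huh7.5.1 cells infected with DENV II or ZIKV at MOI 0.1; viral RNA measured by qRT-PCR after 3 days; EC50 taken at 50% RNA reduction. Cytotoxicity: cells seeded at 1×10^4/well, given serially diluted compound for 48 h, then WST-1 absorbance (OD450/OD630) read for CC50.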

[2] = Cytotoxicity against human Caco2 cells infected with MERS-CoV measured after 48 hrs by WST1 assay; type: cell-based, Caco-2
In short: (§2)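 Cells at 1×10^4/well, cultured overnight at 37 °C, were incubated 48 h with serially diluted compound. Viability was read by WST-1 absorbance (OD450/OD630).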

Hepatitis C virus [3] = test: Antiviral activity against EGFP-fused HCV JFH-1 harboring K78E/E2-G451R/NS3-M260K/NS5A-T462I mutation infected in human Huh7.5.1 cells assessed as combination index after 2 days in presence of telaprevir by qRT-PCR analysis; type: functional, Hepacivirus hominis
In short: (§3)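 In HCVcc-infected Huh7.5.1 cells (1×10^4/well, overnight, 37 °C), compound was given at various concentrations alone or with the named approved antiviral. After 2 days HCV RNA was quantified by qRT-PCR to derive the combination index.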

[4] = Selectivity index, ratio of CC50 for African green monkey Vero cells to EC50 for RSV infected in African green monkey Vero cells; type: toxicity; conditions: read-out: Ratio CC50/EC50
Hepatitis C virus [5] = test: Antiviral activity against EGFP-fused HCV JFH-1 harboring K78E/E2-G451R/NS3-M260K/NS5A-T462I mutation infected in human Huh7.5.1 cells assessed as combination index after 2 days in presence of daclatasvir by qRT-PCR analysis; type: functional, Hepacivirus hominis; in short: as §3
Hepatitis C virus [6] = test: Antiviral activity against GFP-fused HCV JFH-1 harboring K78E/E2-G451R/NS3-M260K/NS5A-T462I mutant infected in human Huh7.5.1 cells assessed as reduction in viral infection at 10 uM preincubated for 2 hrs followed by viral infection and measured after 48 hrs by epifluorescence microscopic analysis relative to control; type: functional, Hepacivirus hominis; design: scale not given: the % may be the effect or the level left
In short: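 Primary screen at 10 μM. Huh7.5.1 cells were pretreated 2 h, then infected with GFP-HCV (MOI 1). GFP intensity was checked by fluorescence microscopy at 48 h. Hits needed over 50% fluorescence decay before dose-response retesting.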

Homo sapiens = organism: Homo sapiens; test: Potency index, ratio of teriflunomide IC50 to test compound IC50 for C-terminal 6-His tagged recombinant human DHODH N-terminal domain delta29 mutant expressed in Escherichia coli BL21(DE3)
In short: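 DCIP assay: His6-Δ29 human DHODH at 10 nM final in 50 mM HEPES pH 7.7, 150 mM KCl, 0.1% Triton X-100, with 100 μM UQ0 and 120 μM DCIP, preincubated 5 min at RT. Reaction started with 500 μM dihydroorotate; A600 read every 30 s for 6 min.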

[7] = molecular target: Inosine-5'-monophosphate dehydrogenase 2 (Homo sapiens) (UniProt P12268); test: Binding affinity to IMPDH2 (unknown origin)
Chain of Inosine-5'-monophosphate dehydrogenase 2 (Homo sapiens) (P12268 2-514 limits assumed): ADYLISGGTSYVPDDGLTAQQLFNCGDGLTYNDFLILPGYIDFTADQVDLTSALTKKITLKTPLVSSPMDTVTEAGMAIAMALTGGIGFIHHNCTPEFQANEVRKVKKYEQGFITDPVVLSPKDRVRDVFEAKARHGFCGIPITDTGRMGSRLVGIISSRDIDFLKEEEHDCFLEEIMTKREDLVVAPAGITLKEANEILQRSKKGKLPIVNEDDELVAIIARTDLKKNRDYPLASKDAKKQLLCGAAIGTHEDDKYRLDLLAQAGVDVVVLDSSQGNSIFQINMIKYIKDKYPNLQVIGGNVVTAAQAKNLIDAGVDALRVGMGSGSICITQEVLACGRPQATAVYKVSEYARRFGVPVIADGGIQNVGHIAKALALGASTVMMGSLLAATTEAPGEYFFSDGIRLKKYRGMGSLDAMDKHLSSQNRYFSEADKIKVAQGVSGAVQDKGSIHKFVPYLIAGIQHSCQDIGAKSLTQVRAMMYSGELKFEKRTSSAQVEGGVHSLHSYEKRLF

Hepatitis C virus [8] = test: Antiviral activity against EGFP-fused HCV JFH-1 harboring K78E/E2-G451R/NS3-M260K/NS5A-T462I mutation infected in human Huh7.5.1 cells assessed as reduction in viral RNA level after 2 days in presence of daclatasvir by qRT-PCR analysis; type: functional, organism-based; conditions: Hepacivirus hominis
In short: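 Huh7.5.1 cells at 1×10^4/well, grown overnight at 37 °C. HCVcc was mixed with serially diluted compound (top 30 or 6 μM), given alone or with the named drug, and added to the cells. Viral RNA was read by qRT-PCR after 2 days. EC50 is the concentration giving 50% RNA reduction.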

[9] = Selectivity index, ratio of CC50 for human Huh7.5.1 cells to EC50 for ZIKV infected in human Huh7.5.1 cells; type: toxicity, cell-based; conditions: read-out: Ratio CC50/EC50; in short: as §1
[10] = Cytotoxicity against African green monkey Vero cells infected with CHIKV assessed as decrease in cell viability after 48 hrs by WST1 assay; type: cell-based; conditions: chlorocebus sabaeus; in short: as §2
Huh7.5.1 = test: Cytotoxicity against human Huh7.5.1 cells infected with DENV assessed as decrease in cell viability after 48 hrs by WST1 assay; type: cell-based; conditions: Huh-7.5.1, 48 h; in short: as §2
Enterovirus A71 = test: Antiviral activity against EV71 infected in human RD cells measured at 24 hrs post-infection by luciferase reporter gene assay; type: functional, organism-based; conditions: Enterovirus A
In short: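 RD cells at 1×10^4/well, cultured overnight, were infected with EV71(FY)-Luc at MOI 1 and treated with compound immediately afterwards. Luminescence read-out; EC50 is 50% signal reduction.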

Hepatitis C virus [11] = test: Antiviral activity against EGFP-fused HCV JFH-1 harboring K78E/E2-G451R/NS3-M260K/NS5A-T462I mutation infected in human Huh7.5.1 cells assessed as combination index after 2 days in presence of ribavirin by qRT-PCR analysis; type: functional, Hepacivirus hominis; in short: as §3
[12] = Cytotoxicity against human Huh7.5.1 cells infected with ZIKV assessed as decrease in cell viability after 48 hrs by WST1 assay; type: cell-based
In short: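 Cells seeded at 1 × 10^4 per well and cultured overnight at 37 °C, then incubated 48 h with serially diluted compounds. Viability read with WST-1 reagent as absorbance at OD450/OD630.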

Hepatitis C virus [13] = test: Antiviral activity against HCV infected in human Huh7.5.1 cells assessed as decrease in viral infection; type: functional, organism-based, Hepacivirus hominis; conditions: Huh-7.5.1
[14] = Selectivity index, ratio of CC50 for African green monkey Vero cells to EC50 for CHIKV infected in African green monkey Vero cells; type: toxicity; conditions: read-out: Ratio CC50/EC50
Hepatitis C virus [15] = test: Antiviral activity against HCV JFH-1 pseudotyped viral particle infected in HEK293T cells cotransfected with pCDN3.1-JFH1-cE1E2 plasmid encoding envelope with full length JFH1 and pNL4-3R-E-luciferase construct by luciferase reporter gene assay; type: functional, organism-based, Hepacivirus hominis; conditions: JFH-1, HEK-293T
In short: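 HCVpp came from HEK293T co-transfected with the JFH1 E1E2 plasmid and pNL4-3R-E-luciferase. Supernatant was harvested at 48 h, filtered and luciferase-standardised for input. Virus was mixed with serially diluted compound (top 30 or 6 μM) and added to cells. Luminescence was read; EC50 is 50% signal reduction.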

Hepatitis C virus [16] = test: Ratio of EC50 for antiviral activity against HCV infected in human Huh7.5.1 cells assessed as decrease in viral infection in presence of uridine to EC50 for antiviral activity against HCV infected in human Huh7.5.1 cells assessed as decrease in viral infection in absence of uridine; type: functional, Hepacivirus hominis
In short: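 HCV antiviral EC50 in Huh7.5.1 cells was measured with 0.5 mM uridine supplemented, and compared with the EC50 obtained without uridine.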

[17] = system: Respiratory syncytial virus; test: Antiviral activity against RSV infected in African green monkey Vero cells assessed as inhibition of viral replication measured after 5 to 7 days by plaque formation assay; type: functional, organism-based; conditions: human respiratory syncytial virus
In short: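 Vero cells at 2×10^4/well were cultured 18 h, then infected with RSV at 2000 TCID50/ml. Compound (0.01–20 µM) was added immediately. Viral amount was measured by plaque formation assay.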

With CCN(CC)c1ccc(Oc2ccc(-c3[nH]c4cccc(F)c4c(=O)c3C)cc2F)cc1 the selectivity ratio [1] was over 357, the CC50 at 48 h [2] was over 2500 nM and the CI (Hepatitis C virus [3]) was “>=10 - 50”. For the same compound, the selectivity ratio [4] was over 41, the CI (Hepatitis C virus [5]) was “>=10 - 50” and the Activity (Hepatitis C virus [6]) was over 50%. The Ratio IC50 (Homo sapiens) was 4, the Activity [7] was “inactive” and the Activity (Hepatitis C virus [8]) was “Dose-dependent effect”. The selectivity ratio [9] was over 125, the CC50 at 48 h [10] was over 2500 nM and the EC50 (Huh7.5.1) was over 2500 nM. It also gave an EC50 (Enterovirus A71) of 4 nM, a CI (Hepatitis C virus [11]) of over 50 and a CC50 at 48 h [12] of over 2500 nM. The EC50 (Hepatitis C virus [13]) was 15 nM, the selectivity ratio [14] was over 10 and the EC50 (Hepatitis C virus [15]) was over 50000 nM. For the same compound, the “Ratio EC50” value (Hepatitis C virus [16]) was 200 and the EC50 [17] was 60 nM.
